According to the array DNA melting data of Ke et al. (doi:10.1101/2024.01.08.574731):

Columns and labels:
[1] = folding enthalpy; higher = less favourable; fluorescence melt of hairpins on a sequencing array, two-state fit; conditions: sodium 0.088 M
Procedure, shortened: (§1)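 Cy3 fluorescence of library hairpins on a sequenced MiSeq flow cell, with annealed Cy3 and quencher oligos, was imaged in 50 mM Na-HEPES pH 8.0, 25 mM NaCl in 2.5 °C steps up to 60 °C. Signals were normalised to pre-quench Cy3 and to control variants. Melting temperature and folding enthalpy came from bootstrapped two-state fits, inverse-variance combined over four replicates. Fitted temperatures were raised by 9.35 °C to match UV melts.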

[2] = melting temperature; fluorescence melt of hairpins on a sequencing array, two-state fit, raised by 9.35 °C to match UV melts; conditions: sodium 0.088 M
Procedure, shortened: as §1

Sequence | folding enthalpy [1] [kcal/mol] | Tm [2] [°C]
GGACGCGAAAGCGTTCC ((((((....))).))) | -14.1 | 61.8
GGACGCGGAAACGCGTTC (.(((((....))))).) | -16.6 | 62.2
GGACGGCGAAAGCCTTCC (((.(((....))).))) | -22.6 | 52.5
GGACGGGGAAACCCACCC ((..(((....)))..)) | -10.4 | 26.1
GGACGTGGAAACACACCC ((..(((....)))..)) | -7.91 | 25
GGACGTGGAAACACGTTC (.(((((....))))).) | -23 | 53.7
GGACTACGAAAGTAATCC (((.(((....))).))) | -33.4 | 38.7
GGACTACGAAAGTATCC (((.(((....)))))) | -21.5 | 36.8
GGACTAGCGAAAGCTTCC (((..(((....)))))) | -10.7 | 27.5
GGACTCGAAAGAGATCC ((((((....))).))) | -22.1 | 44.7
GGACTCGAAAGAGGTTCC ((((((....)))..))) | -17.6 | 33.8
GGACTCGAAAGAGTCTCC ((((((....)))..))) | -10.4 | 53.3
GGACTGGGAAACCAGTCC (((((((....))))))) | -35.3 | 68.5
GGACTGGGAAACTAGTCC (((((.(....).))))) | -32.1 | 50.2
GGAGAAACGAAAGTTTCC (((..(((....)))))) | -14.1 | 37.7
GGAGAAGGAAACCTCTCC (((((.(....).))))) | -28.6 | 37.7
GGAGACCGAAAGGTTTCC (((.(((....))).))) | -41.5 | 55.5
GGAGACGAAAGTCCCTCC ((((((....)))..))) | -16.3 | 49.8
GGAGACGAAAGTCTTCC ((((((....))).))) | -18 | 50.9
GGAGACTCGAAAGAGTCC (((..(((....)))))) | -10 | 45.4
GGAGAGCCGAAAGGCTCC (((..(((....)))))) | -6.93 | 43.3
GGAGAGCGAAAGCTGTCC (((.(((....))).))) | -32.8 | 58.2
GGAGAGGCGAAAGCCTCC (((..(((....)))))) | -7.4 | 49.5

Sequence | folding enthalpy [1] [kcal/mol] | Tm [2] [°C]
GGAGAGGGAAACCTTTCC (((.(((....))).))) | -27.3 | 38.2
GGAGAGTCGAAAGACTCC (((..(((....)))))) | -10.9 | 46.6
GGAGATGCGAAAGCATCC (((..(((....)))))) | -8.76 | 46.6
GGAGATGGAAACACCTCC ((((.((....)).)))) | -29.7 | 39.7
GGAGATGGAAACATCCCC ((.((((....)))).)) | -26.6 | 41.3
GGAGATGGAAACATTTCC (((.(((....))).))) | -32.9 | 39.2
GGAGATGGAAACGTTTCC (((.(.(....).).))) | -16.5 | 32.9
GGAGCACCGAAAGGTTCC (((..(((....)))))) | -11.3 | 30.2
GGAGCAGCGAAAGCTTCC (((..(((....)))))) | -13.8 | 30.8
GGAGCCCGAAAGGGTCC (((.(((....)))))) | -18.9 | 59.9
GGAGCCCGAAAGGGTTCC (((.(((....))).))) | -25.7 | 68.4
GGAGCCGAAAGGCCCTCC ((((((....)))..))) | -12.8 | 64.6
GGAGCCGAAAGGCCGTCC ((((((....)))..))) | -9.47 | 36.3
GGAGCCGAAAGGCCTCC ((((((....))).))) | -24.4 | 54.5
GGAGCCGGAAACGACCCC ((.(.((....)).).)) | -15.5 | 29.4
GGAGCGACGAAAGTCTCC (((..(((....)))))) | -13.9 | 36.6
GGAGCGCGAAAGCGTTCC (((.(((....))).))) | -35 | 67.6
GGAGGACGAAAGTCATCC (((.(((....))).))) | -33.3 | 61.4
GGAGGAGGAAACTCCCCC ((.((((....)))).)) | -17.6 | 41.8
GGAGGCACGAAAGTGTCC (((..(((....)))))) | -12.6 | 41
GGAGGCGAAAGCCAGTCC ((((((....)))..))) | -10.6 | 34.1
GGAGGCGAAAGCCCTTCC ((((((....)))..))) | -15.2 | 53.1
GGAGGCGAAAGCCGGTCC ((((((....)))..))) | -9.6 | 43.3

Sequence | folding enthalpy [1] [kcal/mol] | Tm [2] [°C]
GGAGGCGGAAACACCCCC ((.((.(....).)).)) | -12.8 | 26.6
GGAGGGAAACCTCC (((((....))))) | -26.3 | 54.7
GGAGGGCGAAAGCCTTCC (((.(((....))).))) | -24.9 | 61.9
GGAGGTCGAAAGACATCC (((.(((....))).))) | -38.7 | 57.5
GGAGGTCGAAAGACTTCC (((.(((....))).))) | -37.5 | 53.5
GGAGTACGAAAGTATCC (((.(((....)))))) | -22.7 | 38.5
GGAGTACGAAAGTATTCC (((.(((....))).))) | -33.1 | 49.2
GGAGTAGAAATACTCC ((((((....)))))) | -32.6 | 52
GGAGTAGGAAACTACTCC (((((((....))))))) | -46.4 | 59
GGAGTCCGAAAGGATCC (((.(((....)))))) | -21.6 | 47.8
GGAGTCCGAAAGGATTCC (((.(((....))).))) | -47.8 | 55.7
GGAGTCGAAAGACATCC ((((((....))).))) | -18.2 | 42.8
GGAGTCGAAAGACGATCC ((((((....)))..))) | -12.3 | 46
GGAGTCGAAAGACGGTCC ((((((....)))..))) | -14.1 | 39.2
GGAGTCGGAAACGACCCC ((.((((....)))).)) | -15.2 | 54.4
GGAGTGCGAAAGCAATCC (((.(((....))).))) | -35.7 | 60.1
GGAGTGTCGAAAGACTCC (((..(((....)))))) | -17.2 | 39.2
GGAGTTCGAAAGAATCC (((.(((....)))))) | -17.5 | 33.5
GGAGTTGGAAACAGCTCC ((((.((....)).)))) | -43.9 | 50.2
GGATAACCGAAAGGTTCC (((..(((....)))))) | -14.1 | 32.4
GGATAACGAAAGTTTCC (((.(((....)))))) | -20.4 | 40.1
GGATAAGGAAACCTATCC (((((.(....).))))) | -30.3 | 33.5
GGATAAGGAAACTTGTCC (((.(((....))).))) | -29.6 | 39.2

Sequence | folding enthalpy [1] [kcal/mol] | Tm [2] [°C]
GGATACCGAAAGGTGTCC (((.(((....))).))) | -44 | 58.8
GGATACGAAAGTAACTCC ((((((....)))..))) | -16 | 30.6
GGATACGAAAGTACCTCC ((((((....)))..))) | -20 | 40.1
GGATACGAAAGTATCTCC ((((((....)))..))) | -13.3 | 46.2
GGATACGGAAACGTGTCC (((.(((....))).))) | -46.1 | 52.7
GGATCAGGAAACTGGTCC (((.(((....))).))) | -39.2 | 51.3
GGATCCCCGAAAGGGTCC (((..(((....)))))) | -19.8 | 45.3
GGATCCCGAAAGGGTTCC (((.(((....))).))) | -29.8 | 54.3
GGATCCGAAAGGAATTCC ((((((....)))..))) | -14.1 | 32.2
GGATCCGAAAGGATCTCC ((((((....)))..))) | -9.17 | 53.6
GGATCGGGAAACCGATTC (.(((((....))))).) | -26.6 | 50.6
GGATCTGGAAACAGGTTC (.(.(((....))).).) | -14.1 | 30.5
GGATCTGGAAACGGATTC (.(((.(....).))).) | -28.5 | 31.5
GGATGACCGAAAGGTTCC (((..(((....)))))) | -10.9 | 34.2
GGATGACGAAAGTCGTCC (((.(((....))).))) | -38.4 | 64.5
GGATGAGGAAACTCATCC (((((((....))))))) | -43.5 | 63.1
GGATGAGGAAACTTGTCC (((..((....))..))) | -24.4 | 31.1
GGATGCACGAAAGTGTCC (((..(((....)))))) | -14 | 30.8
GGATGCCGAAAGGCCTCC (((.(((....))).))) | -24.9 | 50.5
GGATGCCGAAAGGCTCC (((.(((....)))))) | -17.8 | 55
GGATGCGAAAGCAACTCC ((((((....)))..))) | -11.9 | 41.8
GGATGCGAAAGCACATCC ((((((....)))..))) | -19.2 | 42.2
